Bioassay records from PubChem.
TNAP inh hiacc = human TNAP enzyme inhibitors, primary screen, biochemical, luminescent, high phosphate acceptor level, uHTS; purified TNAP, CDP-star luminescence, 1 M DEA; inhibition, % at 20 µM; 0.03% of 200,000 active;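 active = over 50% inhibition of tissue-nonspecific alkaline phosphatase at 20 µM in the single-dose screen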;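 also: plate controls were DMSO wells for no effect and EDTA-quenched wells as full inhibition for full effect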
Target sequence (P05186 whole entry, looked up): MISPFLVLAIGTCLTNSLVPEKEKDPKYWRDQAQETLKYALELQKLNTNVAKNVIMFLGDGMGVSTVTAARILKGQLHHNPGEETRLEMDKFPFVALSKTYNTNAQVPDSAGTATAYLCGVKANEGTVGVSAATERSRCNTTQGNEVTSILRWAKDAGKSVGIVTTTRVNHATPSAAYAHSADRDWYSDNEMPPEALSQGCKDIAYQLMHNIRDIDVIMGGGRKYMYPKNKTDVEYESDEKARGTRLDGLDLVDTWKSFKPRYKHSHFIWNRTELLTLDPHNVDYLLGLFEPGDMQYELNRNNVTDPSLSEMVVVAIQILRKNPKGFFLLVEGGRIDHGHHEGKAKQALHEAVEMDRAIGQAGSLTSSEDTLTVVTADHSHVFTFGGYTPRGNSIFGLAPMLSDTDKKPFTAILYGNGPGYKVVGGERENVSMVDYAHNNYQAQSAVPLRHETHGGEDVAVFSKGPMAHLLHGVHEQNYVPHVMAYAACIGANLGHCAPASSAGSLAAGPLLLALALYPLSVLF
TNAP act hiacc = TNAP activators at high phosphate acceptor level, primary screen, biochemical, luminescence, uHTS; purified TNAP, CDP-star luminescence, 1 M DEA, 30 min; active compounds read high; 0 = EDTA background, 1 = DMSO-only activity; activation factor at 20 µM; 200,000 tested, under 10 active; Alkaline phosphatase, tissue-nonspecific isozyme (Homo sapiens), P05186; AID 1136, 2008;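 active = activation factor at least 2 at 20 µM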
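Test system – human TNAP · Doses – 20 µM single point · Incubation – 30 min, room temperature · Signal – luminescent substrate turnover signal · Read-out basis – activation factor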
TNAP inh noacc = human TNAP enzyme inhibitors, primary screen, biochemical, luminescent, no phosphate acceptor, uHTS; purified TNAP, CDP-star luminescence, 30 min; inhibition, % at 20 µM; 0.26% of 200,000 active; AID 1012, 2008;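 active = tissue-nonspecific alkaline phosphatase inhibition above about 50% at 20 µM in the single-dose screen, limit read from the data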;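 also: 0% = DMSO negative control and 100% = EDTA positive control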
Lmaj promast = Leishmania major promastigote growth inhibition, primary screen | inhibition, % at 10 µM | Leishmania major promastigotes, resazurin fluorescence viability | AID 1063, 2008 | 9% of 200,000 active; in the data active = inhibition above about 50%;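 also: promastigotes grown with compound for 44 hours at 28 °C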
HCT116 PTEN-null = growth suppression of PTEN-null HCT116, primary screen, cell-based, CellTiter-Glo; HCT116 PTEN-null viability, 60 h; active compounds read low; viability, % at 10 µM; 1.2% of 140,000 active; AID 827, 2007;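 active = viability at or below a set limit, 4 SD under the median of all tested compounds, cut at about 3.7% in these data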;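 also: PTEN knockout HCT116 line with beta catenin targeted HCT116 as companion control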
HCT116 bCat-KO = primary screen for growth suppressors in beta-catenin knockout HCT116 cells (colon tumor, human) | HCT116 beta-catenin knockout viability, CellTiter-Glo, 60 h; active compounds read low | viability, % at 10 µM | 1.5% of 140,000 active;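 active = viability at or under a set limit, the compound median less 4 SD, cut at about 6% in these data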;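 also: 0% = Hyamine 1622 control at 20 µM and 100% = untreated cell control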
Active calls of the source: *; · = no result shown. Compounds with a hit are over-represented: about 9.6% of the library has one in this group of screens.

SMILES	TNAP inh hiacc	TNAP act hiacc	TNAP inh noacc	Lmaj promast	HCT116 PTEN-null	HCT116 bCat-KO
Cc1cc(C)c[n+](-c2[nH]c(=O)sc2/C=N/NC([S-])=Nc2ccccc2)c1	8.6	0.9	6.0	-7.0	98.5	93.4
CCN1CCN(c2ncc3c(n2)CC(c2cc(OC)c(OC)c(OC)c2)CC3=O)CC1 (centres undefined)	-6.3	1.1	-7.2	99.8*	18.3	15.2
Oc1cc(NCc2cccnc2)ccc1-c1nc2ccccc2o1	-3.9	1	1.0	99.0*	49.1	51.5
COc1cccc(/C(C#N)=C/c2c(-c3ccc(Cl)cc3)nc3c(C)cccn23)c1	-0.7	1	3.9	67.2*	56.8	72.0
Cc1nc2ccccc2c(=O)n1NC(=O)c1ccc([N+](=O)[O-])cc1	-0.4	1	-9.8	-7.1	·	·
O=C(Nc1cc(F)cc(F)c1)c1ccc(NCCc2ccccc2)c([N+](=O)[O-])c1	11.2	0.9	16.6	-7.1	100.9	91.0
COc1ccccc1NC(=S)N1CCn2cccc2C1c1cccnc1 (centres undefined)	-0.2	1	-8.8	77.6*	·	·
Cc1ccccc1CN(C)CC(=O)Nc1cccc(S(=O)(=O)N(C)c2ccccc2)c1	-5.6	1.1	-10.5	71.0*	·	·
c1ccc(-c2ccc(C3=Nn4c(Cn5nnc6ccccc65)nnc4SC3)cc2)cc1	-5.6	1.1	-14.4	8.2	61.5	72.0
CCn1cc(C(=O)NCCc2ccccc2)c(=O)c2cc(F)c(N3CCN(C)CC3)cc21	-1.3	1	-2.1	97.2*	53.0	51.4
Cc1cccc(NC(=S)N(CCN(C)C)Cc2cc3cc(C)cc(C)c3[nH]c2=O)c1	-1.3	1	-0.8	98.2*	21.4	32.3
CSc1ccc(CN2CCN(C(=O)c3ccncc3)CC2)cc1	-5.6	1.1	-10.5	73.8*	·	·
COc1ccc(C2C(C(=O)c3ccccc3)N3c4ccccc4C=CC3C2[N+](=O)[O-])cc1 (centres undefined)	12.3	0.9	14.3	44.2	·	·
O=C1CCC(=O)N1N1C(=O)C2C3c4ccccc4C(c4ccccc43)C2C1=O (centres undefined)	1.7	1	-4.9	2.3	·	·
CCOC(=O)/C(=C\c1cccnc1)C(=O)c1cc(C(C)=O)c(Nc2ccccc2)s1	-3.8	1	-5.2	100.2*	2.2*	2.2*
C=CCn1cnc2c(c1=O)c1nc3ccccc3nc1n2/N=C/c1cccc(OC)c1OC	-4.4	1	-10.0	·	·	·
O=C(Cc1cccs1)NCc1cccc(F)c1	-2.4	1	-12.2	-0.9	·	·
Cc1cccc(/C=N\NC(=O)c2ccc(Cl)cc2)c1O	-2.4	1	-53.7	72.4*	·	·
Cc1nc2ccccc2n(CC(=O)Nc2cc(Cl)cc(Cl)c2)c1=O	-3.0	1	-13.9	-3.0	·	·
Nn1c(SCC(=O)N2CCOCC2)nnc1C1CC1	-5.5	1.1	-4.6	-7.3	·	·
COCCNC(=O)NC(=O)CN1CCCc2ccccc21	-3.0	1	-11.2	-0.7	·	·
O=C(NCC(c1cccnc1)N1CCN(c2ccc(F)cc2)CC1)OCc1ccccc1 (centres undefined)	-2.3	1	-9.8	99.2*	48.2	48.5
COc1ccc(/C=C/CN2CCN(Cc3cccc(OC)c3)C(CCO)C2)cc1 (centres undefined)	-0.9	1	-5.4	93.4*	·	·
Cc1csc(NC(=O)c2ccc(Cl)cc2[N+](=O)[O-])n1	-1.2	1	-5.5	18.7	·	·
CC1=CC(=Nc2c(C)n(C)n(-c3ccccc3)c2=O)C=C(C)C1=O	39.3	0.6	28.9	72.1*	3.9	12.2
SMILES	TNAP inh hiacc	TNAP act hiacc	TNAP inh noacc	Lmaj promast	HCT116 PTEN-null	HCT116 bCat-KO
Cc1ccc(NC(=O)CN2C(=O)c3ccccc3C2=O)nc1	-2.8	1	-8.9	-4.8	·	·
CC1(c2cc([N+](=O)[O-])cc([N+](=O)[O-])c2)CC(C)(C)N(C(=O)c2ccccc2)c2ccccc21 (centres undefined)	-6.1	1.1	-5.2	97.8*	63.4	59.5
Cn1c(N/N=C\c2cccc(O)c2)cc(=O)n(C)c1=O	3.2	1	-10.5	-6.1	102.6	97.7
CN1/C(=C\C=C(/C#N)C(=O)Nc2ccc(Cl)cc2)C(C)(C)c2ccccc21	11.6	0.9	9.7	87.5*	86.1	89.6
CN(C)CCCN(C(=O)/C=C/c1cccs1)c1nc2ccc(F)cc2s1	7.8	0.9	-5.2	16.5	·	·
COc1cc(OC)cc(C(=O)NNC(=O)c2ccccn2)c1	-3.9	1	-175.2	93.0*	5.9	6.7
CC(=O)N(Cc1nc2sc(C)c(C)c2c(=O)[nH]1)C1CCCC1	-5.2	1.1	-1.9	-5.5	·	·
COc1cc2c(cc1NS(=O)(=O)N1CCCC1)oc1ccccc12	-5.1	1.1	-3.9	99.6*	91.7	81.0
CCOC(=O)CC(C)(C)/C(C)=N/Nc1ccc([N+](=O)[O-])cc1[N+](=O)[O-]	9.0	0.9	1.4	3.2	70.1	77.0
Cc1sc(NC(=O)c2ccco2)c(CN2CCC(C)CC2)c1C	-10.8	1.1	-11.6	4.1	72.3	61.7
Cc1ccc(OCCCCn2c(CO)nc3ccccc32)cc1	0.2	1	-17.0	56.1*	·	·
Nc1nc(CN2CCN(Cc3ccc4c(c3)OCO4)CC2)nc(Nc2ccccc2)n1	5.4	0.9	10.0	71.5*	89.4	82.9
CNc1nc(N)c(C(=O)C23CC4CC(CC(C4)C2)C3)s1	0.8	1	2.1	100.3*	·	·
COC(=O)C(CCSC)NC(=O)C(NC(=O)C1CCC(C)CC1)C(C)C (centres undefined)	-1.9	1	-8.3	68.6*	94.2	98.0
COc1ccc(OC)c(CNc2nc3ccccc3n2CCN2CCCCC2)c1	5.4	0.9	-0.8	67.4*	41.8	50.3
CS(=O)(=O)N(CC(=O)NCc1ccco1)c1ccc(OCc2ccccc2)cc1	-3.1	1	-9.1	12.1	·	·
Cc1cc(Nc2cnc3ccccc3n2)n(-c2ccccc2)n1	-1.6	1	12.9	67.1*	·	88.7
COc1ccc(CCC(=O)N2CC(C)OC(C)C2)cc1 (centres undefined)	-1.4	1	-8.9	-4.2	93.6	92.2
COC(=O)c1ccc(NC(=O)C(=O)N2CCN(C(=S)Nc3ccc(C)cc3)CC2)cc1	2.2	1	-8.9	66.0*	97.0	91.1
COc1ccc(NC(=O)Cc2ccc(C)c(C)c2)cc1Cl	3.6	1	-3.8	6.2	·	·
CCOC(=O)C1(Cc2ccc(OC)cc2)CCN(C(=O)c2cncs2)CC1	-3.1	1	-1.8	-3.2	·	·
